C2C12 statin = suppression of simvastatin myotoxicity | C2C12 myotubes + simvastatin, ATP luminescence, 48 h; scaled: DMSO 0, geranylgeraniol control 100 | rescue of ATP level, % at 7.49 µM | hit rate 0.78% among 330,000 | AID 602340;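 active means mean ATP rescue above about 67%, or every replicate alone reaching that limit, limit read from the data, passing the limit was not always enough; inconclusive means no clear call, values can overlap the other calls; inactive means mean under the limit and some replicate under it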;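 further: myotubes were challenged with 10 µM simvastatin during compound exposure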
PglD DTNB = blocks C. jejuni PglD acetyltransferase activity. purified PglD enzyme, DTNB colorimetric CoA detection. inhibition, % at 12.5 µM. hit rate 0.098% among 360,000; in the data active means inhibition above about 16%, passing the limit was not always enough; inconclusive means no clear call, values can overlap the other calls
FGF22 binding = FGF22 (human) thermal shift binding; hit rate 1.5% among 340,000; recombinant FGF22 thermal shift, SYPRO orange fluorescence; percent of sucrose octasulfate shift, DMSO zero; activity (Tm shift, normalised), % at 9.99 µM; Q9HCT0;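 active means mean Tm shift, scaled 0 neutral to 100 positive control, at about 1.3% or above, every replicate too, limit read from the data; inconclusive means no clear call, values can overlap the other calls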
Target sequence (Q9HCT0 whole entry, looked up): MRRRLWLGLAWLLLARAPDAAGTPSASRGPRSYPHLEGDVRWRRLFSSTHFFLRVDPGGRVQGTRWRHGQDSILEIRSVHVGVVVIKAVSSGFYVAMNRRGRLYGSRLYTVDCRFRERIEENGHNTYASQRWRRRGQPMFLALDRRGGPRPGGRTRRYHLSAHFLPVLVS
XiGFP reactiv = reactivates the inactive X chromosome in mouse fibroblasts; XiGFP mouse fibroblasts, % GFP-positive cells imaging, 3 d; cells co-treated with 5-aza-dC sensitizer; scaled so ellipticine positive control = 100%; activation, % at 7.58 µM; hit rate 0.055% among 360,000; AID 743238;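 active means mean normalized replicate activation at least 10% and every replicate at or above 10%; inconclusive means only one of the two criteria met; inactive means mean below 10% and not all replicates reach 10%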;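 further: 0% = median of on-plate neutral control wells and 100% = ellipticine 6 µM median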
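Material: XiGFP fibroblasts, SV40-immortalized; Buffer or medium: DMEM containing 5-aza-dC; Compound dosing: single point; Times: 3 days compound exposure.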
E-selectin induc = induces E-selectin expression in human endothelial cells. P16581. HUVEC E-selectin immunofluorescence imaging; normalized: neutral wells 0, TNF-alpha wells 100. activation, % at 7.58 µM. hit rate 0.37% among 260,000. AID 686992;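 active means mean E-selectin-positive cell signal at least 10% of the positive control, reached in at least 60% of replicates, without over 20% cell loss; inconclusive means no rule given, readout overlaps actives, possibly toxicity-flagged; inactive means the rest, including those meeting only one limit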
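Assay system: HUVEC, human umbilical vein endothelial cells / Amount: 3,000 HUVEC/well / Controls: TNF-alpha positive control, DMSO neutral control / Compound dosing: single concentration / Medium: EGM-2 over gelatin coat / Evaluation: percent E-selectin-positive cells / Signal: immunofluorescence imaging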
DENV2 CPE rescue = inhibitors of DENV2 cytopathic effect; AID 651640; hit rate 1.7% among 350,000; DENV2-infected cells, cytopathic effect rescue, plate reader; CPE inhibition, % at 9.99 µM; in the data active means CPE inhibition above about 20%, passing the limit was not always enough; inconclusive means no clear call, values can overlap the other calls; tested in BHK-21 cells;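 further: 0% = median of neutral control wells and 100% = median of positive control wells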
The depositor's hits bear a star; ? = inconclusive; · = not tested or not shown. The list is not random: actives were taken first. Their share in the collection is about 3.3%.

SMILES	C2C12 statin	PglD DTNB	FGF22 binding	XiGFP reactiv	E-selectin induc	DENV2 CPE rescue
CCNC(=O)Nc1ccc2c(c1)C(=O)N(C)[C@H]1CC[C@@H](CC(=O)NCCN3CCCC3)O[C@H]1CO2	-5	4	0	0	0	-3
O=C(Nc1ccccn1)c1ccc(Cl)c(S(=O)(=O)N2CCOCC2)c1	·	3	0	0	0	-2
C[C@H]1CCCCO[C@H](CN(C)Cc2ccc(C(F)(F)F)cc2)[C@@H](C)CN([C@@H](C)CO)C(=O)c2cc(NC(=O)c3ccccc3)ccc2O1	·	2	0	0	0	-3
CCCNC(=O)Nc1ccc2c(c1)OC[C@@H](C)N(C(=O)c1ccccc1F)C[C@@H](C)[C@H](OC)CN(C)C2=O	6	2	0	0	0	-7
C[C@@H]1CN([C@H](C)CO)C(=O)Cc2cc(NC(=O)Nc3ccc(C(F)(F)F)cc3)ccc2O[C@H]1CN(C)Cc1ccc(C(F)(F)F)cc1	6	-1	0	0	0	6
C[C@H](CO)N1C[C@H](C)[C@H](CN(C)S(=O)(=O)c2cn(C)cn2)OCCCC[C@H](C)Oc2ccc(NC(=O)Nc3cccc4ccccc34)cc2C1=O	·	-2	-1	0	0	2
N/C(=N\OC(=O)c1ccc(=O)n(Cc2ccccc2)c1)c1ccccn1	1	1	43*	0	·	-1
Nc1nc2nc(-c3ccccc3)cc(C(F)(F)F)c2s1	24	3	0	1	0	-1
O=C(Nc1ccc2c(c1)OCO2)N[C@H]1CC[C@@H](CCNC(=O)C2CCCCC2)O[C@@H]1CO	3	-2	0	0	-2	5
Cc1cc(NC(=O)CSc2nnc(C3COc4ccccc4O3)n2N)no1 (stereo not given)	5	-2	43*	0	0	2
CCc1nnc(NC(=O)c2ccc3nc(CC)c(CC)nc3c2)s1	·	·	43*	0	4	-5
Cc1ccn2c(=O)nc(SCC(=O)N3CCCc4ccccc43)nc2c1	-2	·	0	0	·	14
COc1ccc(N=N/C(=C\O)C(=O)c2ccco2)cc1	·	·	43*	0	·	-1
CCc1nnc(NC(=O)c2ccc(F)c(S(=O)(=O)N3CCCCC3)c2)s1	5	1	0	0	1	69*
C[C@@H]1CCCCO[C@H](CN(C)C(=O)Nc2ccc3c(c2)OCO3)[C@H](C)CN([C@H](C)CO)C(=O)c2cc(NC(=O)NC3CCCCC3)ccc2O1	·	-2	-1	0	0	41*
C[C@H](CO)N1C[C@H](C)[C@@H](CN(C)S(=O)(=O)c2ccc(Cl)cc2)Oc2ccc(NC(=O)Nc3cccc4ccccc34)cc2CC1=O	-24	-3	0	0	0	42*
Cc1noc(C)c1NC(=O)Nc1ccc2c(c1)C(=O)N([C@H](C)CO)C[C@@H](C)[C@H](CN(C)S(=O)(=O)c1ccc(F)cc1)O2	-1	3	0	0	0	86*
CN1CCN(C2CN(Cc3cn(Cc4ccccc4C(F)(F)F)nn3)S(=O)(=O)C2)CC1 (stereo not given)	-4	-5	0	0	0	-6
COC1OC2COC(c3ccccc3)OC2C(OC(=O)c2ccccc2)C1OC(=O)c1ccccc1 (stereo not given)	-3	-2	0	0	0	1
Cc1ccccc1-c1cc(C(=O)O)nn1CC1CC(c2cccc([N+](=O)[O-])c2)=NO1 (stereo not given)	3	6	0	0	0	126*
C[C@@H]1CCCCO[C@H](CN(C)CC2CC2)[C@@H](C)CN([C@H](C)CO)C(=O)c2cc(NC(=O)CCC(F)(F)F)ccc2O1	·	·	0	0	0	-7
CCCCCc1c(-c2ccccc2OC)ncn1CCc1ccccc1OC	·	·	0	0	0	26*
O=C(C[C@H]1CC[C@@H]2[C@H](COC[C@H](O)CN2Cc2ccc(F)cc2)O1)NCc1ccncn1	0	-5	0	0	0	27*
COc1cc(C(=O)N/C(=C\c2cn(S(=O)(=O)N(C)C)c3ccccc23)C(=O)NCCCO)cc(OC)c1OC	·	·	44*	0	-3	-3
CC1=CC(=O)c2ccccc2C1=O	2	-4	0	0	-2	10
